From ChEMBL document CHEMBL1134461, “Hexahydrochromeno[4,3-b]pyrrole derivatives as acetylcholinesterase inhibitors” (J Med Chem, 2001)

Tests used:
Acetylcholinesterase [1] = target: T1, Acetylcholinesterase (Homo sapiens, UniProt P22303); assay: Inhibitory activity against acetylcholinesterase in human erythrocytes; format: cell-based
In short: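 Ellman colorimetric assay with human erythrocyte enzyme (AChE or BChE), 0.035 unit/mL, in 0.1 M phosphate buffer pH 8.0 with 340 μM DTNB. Inhibitor preincubated with enzyme 20 min, then 550 μM acetylthiocholine iodide added. […] IC50 read graphically from log concentration–inhibition curves; pIC50 is the mean of two independent measurements.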

Acetylcholinesterase [2] = target: T1, Acetylcholinesterase
Acetylcholinesterase [3] = target: T1, Acetylcholinesterase; remark: listed apart in the source

T1 sequence (P22303 whole entry): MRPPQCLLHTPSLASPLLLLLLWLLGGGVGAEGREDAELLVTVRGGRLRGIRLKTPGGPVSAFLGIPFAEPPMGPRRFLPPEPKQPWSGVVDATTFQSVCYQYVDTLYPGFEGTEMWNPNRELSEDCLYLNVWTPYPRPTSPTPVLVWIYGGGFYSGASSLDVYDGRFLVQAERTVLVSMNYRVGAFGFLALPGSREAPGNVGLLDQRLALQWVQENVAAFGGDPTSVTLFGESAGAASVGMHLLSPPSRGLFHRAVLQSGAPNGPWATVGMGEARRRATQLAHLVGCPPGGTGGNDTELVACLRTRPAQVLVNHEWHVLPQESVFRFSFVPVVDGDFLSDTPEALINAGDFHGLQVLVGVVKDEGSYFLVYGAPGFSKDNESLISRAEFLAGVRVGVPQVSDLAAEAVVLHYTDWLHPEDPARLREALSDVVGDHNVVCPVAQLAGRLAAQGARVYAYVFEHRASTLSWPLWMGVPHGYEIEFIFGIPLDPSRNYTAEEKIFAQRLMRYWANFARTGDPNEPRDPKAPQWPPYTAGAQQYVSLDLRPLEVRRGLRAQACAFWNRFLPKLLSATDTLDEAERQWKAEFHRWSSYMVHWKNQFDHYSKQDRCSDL

SMILES | IC50 (Acetylcholinesterase [1]) | Kc (Acetylcholinesterase [2]) | k3 (Acetylcholinesterase [3])
CNC(=O)Oc1ccc2c(c1)[C@@H]1[C@@H](CCN1C)CO2 | 16200 nM | – | –
CNC(=O)Oc1ccc2c(c1)OC[C@@H]1CCN(C)[C@H]21 | 1950 nM | – | –
O=C(CCCCCCC(=O)NCCCCCCN1CC[C@H]2COc3ccccc3[C@H]21)NCCCCCCN1CC[C@H]2COc3ccccc3[C@H]21 | 9770 nM | – | –
CNC(=O)Oc1cccc2c1OC[C@@H]1CCN(C)[C@H]21 (stereo in doubt; 4) [listing 1 of 2 here] | 29.5 nM | – | –
CNC(=O)Oc1ccc2c(c1)[C@]1(C)CCN(C)[C@@H]1N2C | – | 250 nM | –
CNC(=O)Oc1ccc2c(c1)OC[C@@H]1CC[N+](C)(C)[C@H]21 | 1820 nM | – | –
CNC(=O)Oc1cccc2c1OC[C@@H]1CCN(C)[C@H]21 (stereo in doubt; 4) [listing 2 of 2 here] | – | 730 nM | 26.5 min⁻¹
CNC(=O)Oc1cccc2c1OC[C@@H]1CCN(C)[C@H]21 (stereo in doubt; (-)-4) | 22.9 nM | – | –
CN1CC[C@H]2COc3c(O)cccc3[C@H]21 | 39800 nM | – | –
CNC(=O)Oc1cccc2c1OC[C@@H]1CCN(C)[C@H]21 (stereo in doubt; (+)-4) | 74.1 nM | – | –
